# Measured values reported in paper PMC6542277 (Journal of medicinal chemistry, 2018).
# Where a SMILES comes first, the peptide text is derived from it. Bridges are numbered along the chain shown (N, C = ends). Roman numbers before positions name the chains, in order. [ ]: non-standard residue; d: D form. The star is where a group is joined. X1 = CN1C(=CC=CC=CC2=[N+](CCCCCC(=O)*)c3ccc4ccccc4c3C2(C)C)C(C)(C)c2c1ccc1ccccc21; AEEEA = NCCOCCOCCOCC(=O)O
# How the values were obtained:
# [1] = system: EGFR/ErbB2 signaling (p-EGFR, p-ErbB2, p-AKT, p-ERK) in SKBr3 cells; test: Effect on cell signaling, Western blot; format: cell-based, human
# Hydrophilicity = format: physicochemical; settings: triethyleneglycol linker (E3); method not given
# [2] = Enzymatic stability in mouse serum; format: in vitro ADME; settings: 30 μM in mouse serum, 37°C, at 2 hour; HPLC of supernatant after centrifugation
# Procedure, shortened: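 Samples taken at 0.5, 1.0, 1.5 and 2 h of serum incubation at 37°C were centrifuged at 14,000 rpm. 20 μL of supernatant was analysed by HPLC.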
# [3] = Stability in PBS containing 0.1% BSA; format: physicochemical; settings: 0.01 mol/L PBS, pH 7.4, 37°C, HPLC at 0.5, 2, 6 and 12 hours
# SKBr3 cells = test: Internalization, confocal images over time; format: cell-based, human
# [4] = system: OE33 human esophageal adenocarcinoma cells; test: Confocal microscopy binding validation; format: cell-based
# Procedure, shortened: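 OE33 cells, kept in RPMI 1640 with 10% FBS and penicillin/streptomycin at 37°C, 5% CO2, grown to ~70% confluence on coverslips. Cells were blocked with 2% BSA/PBS for 30 min, given Cy5.5-labelled peptides, washed 3×, fixed in ice-cold 4% PFA for 10 min and mounted with DAPI. Confocal intensities were quantified from 3 independent images.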
# EGFR = EGFR (Homo sapiens, UniProt P00533); test: siRNA knockdown of EGFR, confocal binding; format: cell-based; settings: confocal microscopy; mean of 5 cells from 3 images; P=3.6×10^−4
# Chain of EGFR (P00533 25-1210): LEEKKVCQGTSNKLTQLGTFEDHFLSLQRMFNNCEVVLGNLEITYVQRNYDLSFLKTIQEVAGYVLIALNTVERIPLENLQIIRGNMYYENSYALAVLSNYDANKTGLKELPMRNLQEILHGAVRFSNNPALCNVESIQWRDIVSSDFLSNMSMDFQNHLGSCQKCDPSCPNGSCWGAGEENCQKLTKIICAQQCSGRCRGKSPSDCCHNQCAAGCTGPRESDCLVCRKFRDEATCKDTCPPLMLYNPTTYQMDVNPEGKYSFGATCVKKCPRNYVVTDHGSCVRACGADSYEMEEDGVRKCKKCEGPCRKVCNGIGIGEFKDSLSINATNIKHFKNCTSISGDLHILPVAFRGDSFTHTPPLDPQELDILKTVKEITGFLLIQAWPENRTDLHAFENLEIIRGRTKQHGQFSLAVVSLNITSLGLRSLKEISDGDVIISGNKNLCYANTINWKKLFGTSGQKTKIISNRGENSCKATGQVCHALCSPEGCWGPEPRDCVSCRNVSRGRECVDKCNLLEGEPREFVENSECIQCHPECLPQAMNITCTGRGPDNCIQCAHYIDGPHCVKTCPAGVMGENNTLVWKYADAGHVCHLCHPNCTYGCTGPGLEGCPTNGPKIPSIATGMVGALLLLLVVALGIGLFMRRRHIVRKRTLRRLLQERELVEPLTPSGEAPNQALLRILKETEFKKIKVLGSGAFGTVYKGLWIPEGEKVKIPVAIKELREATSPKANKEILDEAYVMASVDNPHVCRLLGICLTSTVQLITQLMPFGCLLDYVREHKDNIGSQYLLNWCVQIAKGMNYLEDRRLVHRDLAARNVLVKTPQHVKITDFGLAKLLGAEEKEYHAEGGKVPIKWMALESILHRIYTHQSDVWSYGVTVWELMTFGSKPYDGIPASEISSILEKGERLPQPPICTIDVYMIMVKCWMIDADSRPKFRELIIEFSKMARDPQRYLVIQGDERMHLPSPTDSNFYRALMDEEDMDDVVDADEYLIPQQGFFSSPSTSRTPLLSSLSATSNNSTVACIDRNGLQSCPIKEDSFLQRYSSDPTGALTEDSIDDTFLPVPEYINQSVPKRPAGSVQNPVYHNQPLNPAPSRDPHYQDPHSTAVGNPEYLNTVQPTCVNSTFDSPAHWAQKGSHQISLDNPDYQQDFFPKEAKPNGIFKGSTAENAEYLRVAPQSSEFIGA
# ErbB2 = ErbB2 (Homo sapiens, UniProt P04626); test: siRNA knockdown of ErbB2, confocal binding; format: cell-based; settings: confocal microscopy; mean of 5 cells from 3 images; P=7.8×10^−3
# Chain of ErbB2 (P04626 23-1255): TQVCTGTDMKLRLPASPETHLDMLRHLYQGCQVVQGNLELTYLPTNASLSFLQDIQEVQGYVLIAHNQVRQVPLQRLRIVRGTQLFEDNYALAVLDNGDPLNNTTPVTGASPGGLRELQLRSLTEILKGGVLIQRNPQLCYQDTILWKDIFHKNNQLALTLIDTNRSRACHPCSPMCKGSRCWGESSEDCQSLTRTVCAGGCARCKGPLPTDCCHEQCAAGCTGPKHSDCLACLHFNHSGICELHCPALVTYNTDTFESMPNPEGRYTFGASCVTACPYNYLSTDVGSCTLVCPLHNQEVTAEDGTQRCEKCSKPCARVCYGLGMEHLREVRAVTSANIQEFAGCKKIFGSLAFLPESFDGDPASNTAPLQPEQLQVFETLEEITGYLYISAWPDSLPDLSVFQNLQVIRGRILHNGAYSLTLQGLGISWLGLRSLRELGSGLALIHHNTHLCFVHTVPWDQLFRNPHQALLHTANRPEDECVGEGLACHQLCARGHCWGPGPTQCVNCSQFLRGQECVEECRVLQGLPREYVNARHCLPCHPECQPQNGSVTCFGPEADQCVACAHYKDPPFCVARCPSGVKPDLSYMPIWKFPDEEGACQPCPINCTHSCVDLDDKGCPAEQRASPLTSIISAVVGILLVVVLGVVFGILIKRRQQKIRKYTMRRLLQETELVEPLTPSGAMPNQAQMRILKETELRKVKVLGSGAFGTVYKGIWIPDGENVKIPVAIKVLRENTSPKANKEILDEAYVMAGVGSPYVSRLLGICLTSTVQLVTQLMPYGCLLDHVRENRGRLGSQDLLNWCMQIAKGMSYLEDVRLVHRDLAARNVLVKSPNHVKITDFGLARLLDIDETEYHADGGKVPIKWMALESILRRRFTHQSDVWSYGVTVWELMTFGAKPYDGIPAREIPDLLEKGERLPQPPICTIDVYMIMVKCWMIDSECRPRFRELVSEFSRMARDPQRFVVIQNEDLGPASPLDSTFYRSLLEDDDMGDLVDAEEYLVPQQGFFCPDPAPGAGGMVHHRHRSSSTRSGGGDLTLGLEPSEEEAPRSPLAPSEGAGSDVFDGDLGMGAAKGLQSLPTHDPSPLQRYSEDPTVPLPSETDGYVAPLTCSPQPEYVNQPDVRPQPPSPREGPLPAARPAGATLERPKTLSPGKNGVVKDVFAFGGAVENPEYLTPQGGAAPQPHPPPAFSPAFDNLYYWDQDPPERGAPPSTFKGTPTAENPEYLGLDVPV
# [5] = Acute toxicity on histology; format: in vivo, mouse; settings: nude mice after systemic injection of 300 μM, 150 μL PBS
# [6] = system: Barrett's neoplasia (HGD and EAC); test: Binding to human esophageal specimens ex vivo, confocal microscopy; settings: for AUC of ROC curve: human FFPE esophageal specimens ex vivo, HGD and EAC versus SQ and BE
# Procedure, shortened: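 Archived FFPE human esophagus cut at 10 μm, deparaffinized, rehydrated, then given two-step acidic plus protease antigen retrieval. Sections were blocked with protein serum for 10 min, stained with 0.5 μM heterodimer for 10 min in the dark at RT, then anti-EGFR and anti-ErbB2 antibodies with secondaries. Mean intensity came from three 20×20 μm2 epithelial boxes, avoiding saturated regions. SQ/BE/HGD/EAC groups (n = 31, 8, 23, 12) compared by unpaired t test and one-way ANOVA.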
# OE33 cells [7] = test: Apparent association time constant by flow cytometry; format: binding, human; settings: 1 μM peptide, 4°C
# Procedure, shortened: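 OE33 cells grown to ~80% confluence, detached with PBS-based dissociation buffer, then held with 1 μM labelled heterodimer at 4°C for periods of 0–60 min. Cells were centrifuged, washed in cold PBS and fixed in 4% PFA before flow cytometry. Median fluorescence was ratioed to peptide-free cells, and k was fitted to y(t) = Imax[1−exp(−kt)].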
# OE33 xenograft tumors [8] = test: Biodistribution, ex vivo organ fluorescence; parameters: species or system mouse; settings: nude mice, 300 μM in 150 μL PBS, 2 hours
# OE33 cells [9] = test: Apparent dissociation constant by flow cytometry; format: binding, human; settings: from kd on OE33 cells
# Procedure, shortened: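 Labelled heterodimer serially diluted in PBS (0, 10, 25, 50, 100, 200 nM) and incubated with OE33 cells at 4°C for 1 h, then washed in cold PBS. Mean fluorescence was read by flow cytometry. kd = 1/ka came from a least-squares fit to I = (I0 + Imax·ka[X])/(I0 + ka[X]), where I0 is the no-peptide intensity and Imax the saturation intensity.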
# [10] = In vivo whole-body NIR fluorescence imaging; settings: mouse, in vivo, iv, 300 uM, 150 uL
# OE33 xenograft tumors [11] = test: In vivo whole-body NIR fluorescence imaging; settings: nude mice, OE33 xenograft, 300 μM in 150 μL PBS via tail vein, NIR fluorescence
# [12] = human esophageal specimens ex vivo, confocal microscopy, 0.5 μM, 10 min, RT
molecule,measurement,setting,value
"CS(=O)(=O)CCNCc1ccc(-c2ccc3ncnc(Nc4ccc(OCc5cccc(F)c5)c(Cl)c4)c3c2)o1 [lapatinib, reference compound]","expression of p-ErbB2, p-AKT and p-ERK",[1]; lapatinib 100 nM,reduced expression
CN1C(=CC=CC=CC2=[N+](CCCCCC(=O)NCCCC[C@H](NC(=O)[C@H](CCCCNC(=O)COCCOCCOCCNC(=O)[C@H](Cc3ccccc3)NC(=O)[C@H](CCCNC(=N)N)NC(=O)[C@@H]3CCCN3C(=O)[C@H](CC(N)=O)NC(=O)[C@@H]3CCCN3C(=O)[C@H](CO)NC(=O)[C@@H](N)CCCCN)NC(=O)COCCOCCOCCNC(=O)[C@H](CCC(=O)O)NC(=O)[C@H](CCCNC(=N)N)NC(=O)[C@@H]3CCCN3C(=O)[C@H](CCCCN)NC(=O)[C@H](Cc3c[nH]cn3)NC(=O)[C@H](CCCNC(=N)N)NC(=O)[C@@H](N)CCC(N)=O)C(N)=O)c3ccc4ccccc4c3C2(C)C)C(C)(C)c2c1ccc1ccccc21 [QRH*-KSP*-E3-Cy5.5] (I: H-QRHKPRE[AEEEA]KK(X1)-NH2 / II: H-KSPNPRF[AEEEA]; amide I:9-II:C; N-terminus and C-terminus assumed),hydrophilicity,Hydrophilicity,good hydrophilicity
same,area of new formed peak (may arise from degradation),[2],about 20%
same,degradation in PBS containing 0.1% BSA,[3],No noticeable degradation
same,time at which internalization begins,SKBr3 cells,8 min
same,time at which internalization reaches near completion,SKBr3 cells,40 min
same,binding to surface of OE33 cells,"[4]; 1 μM, 30 min, 4°C",strong binding
same,fluorescence intensity compared with either monomer alone,[4]; binding to OE33 cells,3 fold
same,"fluorescence intensity, siCL (control) versus siEGFR (knockdown) SKBr3 cells",EGFR,significantly greater intensity
same,"fluorescence intensity, siCL (control) versus siErbB2 (knockdown) SKBr3 cells",ErbB2,significantly greater intensity
same,acute toxicity on histology (H&E),[5],no evidence of acute toxicity
same,AUC of ROC curve,[6],0.95
same,fluorescence intensity with SQ and BE,[6]; [12],minimal fluorescence intensity
same,fluorescence signal with HGD and EAC,[6]; [12],increased signal
same,association time (printed in brackets after k),OE33 cells [7],4.5 min
same,uptake in kidney,OE33 xenograft tumors [8]; supports renal clearance,High uptake
same,uptake in tumor relative to muscle,"OE33 xenograft tumors [8]; OE33 xenograft, n = 6",3 fold
same,downstream change in AKT (p-AKT) and ERK (p-ERK),"[1]; heterodimer at 1, 5 and 20 μM",no downstream change
same,phosphorylation of EGFR (p-EGFR) or ErbB2 (p-ErbB2),"[1]; heterodimer at 1, 5 and 20 μM",no change
same,affinity compared with either monomer alone,OE33 cells [9],2 fold
same,tissue to tissue ratio at 2 h,[10],2.39 ± 0.52
same,time at which signal returns to baseline (systemic clearance),OE33 xenograft tumors [11],~ 24 hours
KSPNPRF [KSP*-Cy5.5],AUC of ROC curve,[6],0.91
"EGF: endogenous ligand for EGFR, positive control","phosphorylation of AKT (p-AKT) and ERK (p-ERK), positive control",[1]; EGF 100 ng/mL,strong phosphorylation activity
QRHKPRE [QRH*-Cy5.5],AUC of ROC curve,[6],0.79
"C[C@H](NC(=O)CNC(=O)CNC(=O)CN)C(=O)NCC(=O)NCC(=O)NCC(=O)NCCCC[C@H](NC(=O)CNC(=O)CNC(=O)CNC(=O)[C@H](C)NC(=O)CNC(=O)CNC(=O)CN)C(=O)N[C@@H](CCCCNC(=O)CCCCC[N+]1=C(C=CC=CC=C2N(C)c3ccc4ccccc4c3C2(C)C)C(C)(C)c2c1ccc1ccccc21)C(N)=O [(GGGAGGG)2KK-Cy5.5, reference compound] (I: H-GGGAGGGKK(X1)-NH2 / II: H-GGGAGGG; amide I:8-II:C)",tissue to tissue ratio at 2 h,[10],1.43 ± 0.28
